Test results reported in ChEMBL document CHEMBL4732138, “Evaluation of the Structure-Activity Relationship of Microtubule-Targeting 1,2,4-Triazolo[1,5-a]pyrimidines Identifies New Candidates for Neurodegenerative Tauopathies” (J Med Chem, 2021).
Calls of active or inactive are those of the source. The calls are words filed in the database; no cut-off is given here.

Experiments:
[1] = Ratio of drug concentration in brain to plasma in CD-1 mouse at 2.5 mg/kg, ip administered as single cassette dosing and measured after 1 hr; format: ADME, organism-based; conditions: read-out: BPR
Procedure, shortened: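 Groups of three female CD-1 mice, 2–3 months old, cassette-dosed i.p. with 2–3 compounds at the same time, each at 2.5 mg/kg in DMSO. Euthanised 1 h after dosing. Brain hemispheres homogenised in 10 mM ammonium acetate pH 5.7 (50% w/v). Plasma from blood collected in EDTA and centrifuged 4,500 × g, 10 min, 4 °C. Compound levels measured in both; brain/plasma ratio reported.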

[2] = Half life in CD-1 mouse plasma at 5 mg/kg, ip administered as single cassette dosing and measured upto 16 hrs; format: ADME, organism-based
Procedure, shortened: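 CD-1 mice, female, 2–3 months old, three per group, given a single i.p. dose of 5 mg/kg dissolved in DMSO. Brain and plasma sampled over 16 h. Plasma is from blood collected in 0.5 M EDTA and spun 10 min at 4,500 × g, 4 °C. Brain hemispheres are sonicated in 10 mM ammonium acetate pH 5.7 (50% w/v). Compound levels are measured in plasma and brain homogenates.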

Primary cortical neuron [3] = test: Stabilization of microtubules in Spargue-Dawley rat primary cortical neurons assessed as prevention of microtubule collapse by causing increase in acetyl tubulin levels at 1 uM incubated for 8 hrs in presence of phosphatase inhibitor OA by fluorescence microscopy analysis; format: tissue-based
Procedure, shortened: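 Rat cortical neurons are grown 10 days on coverslips. They are treated 8 h with or without 15 nM okadaic acid, with or without test compound at 1 µM. Axonal acetyl-tubulin is then assessed by immunostaining.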

Primary cortical neuron [4] = test: Stabilization of microtubules in CD-1 mouse primary cortical neurons assessed as prevention of microtubule collapse by causing increase in acetyl tubulin levels at 10 uM incubated for 8 hrs in presence of phosphatase inhibitor OA by ELISA; format: tissue-based
Procedure, shortened: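 Mouse cortical neurons are plated at 6 × 10^5 cells/well and grown 10 days. […] Acetyl-tubulin in homogenates is measured by ELISA.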

[5] = n-octanol-water distribution coefficient, log D of the compound at pH 7.4 by shake flask method; format: physicochemical; conditions: n-octanol/water, read-out: logD
Procedure, shortened: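 Distribution coefficient between n-octanol and water at pH 7.4, measured by shake-flask method.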

Tubulin (Homo sapiens) [6] = biological target: T1, Tubulin (Homo sapiens) (UniProt P68371+Q9H4B7+P0DPH7+P68366+Q13509+Q71U36+P04350+Q3ZCM7+P07437+P68363+Q9BQE3+Q6PEY2+Q13885+Q9BVA1+Q9BUF5); test: Stabilization of microtubules in human QBI293 cells assessed as increase in acetylated tubulin levels after 4 hrs by ELISA; format: cell-based
Procedure, shortened: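 QBI293 cells are grown in DMEM with 10% FBS, 2 mM L-glutamine and penicillin/streptomycin, plated at 6 × 10^5 cells/well and incubated overnight. […] Acetyl- and total α-tubulin in whole-cell extract supernatants are measured by ELISA against standard curves, with protein by BCA. Values are fold-change over DMSO; AcTub is also given relative to 100 nM cevipabulin positive control. Significance is by one-way ANOVA.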

[7] = Ratio of drug concentration in brain to plasma in CD-1 mouse at 5 mg/kg, ip administered as single cassette dosing and measured after 1 hr; format: ADME, organism-based; conditions: read-out: BPR
Procedure, shortened: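 Groups of three female CD-1 mice (2–3 months old) received one i.p. dose of 5 mg/kg in DMSO and were euthanized 1 h later. Brain hemispheres were sonicated in 10 mM ammonium acetate, pH 5.7 (50% w/v). Plasma came from blood collected in 0.5 M EDTA, spun 10 min at 4,500 × g, 4 °C. B/P is the ratio of brain to plasma compound concentration.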

Tubulin (Homo sapiens) [8] = biological target: T1, Tubulin (Homo sapiens); test: Stabilization of microtubules in human QBI293 cells assessed as fold change in acetylated tubulin levels at 1 uM after 4 hrs by ELISA relative to DMSO; format: cell-based
Procedure, shortened: (§1)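 QBI293 cells were grown in DMEM with 10% FBS, 2 mM L-glutamine and penicillin/streptomycin, then plated at 6 × 10^5 cells/well and left overnight. Medium was replaced with fresh medium holding vehicle (DMSO) or compound, and cells were incubated 4 h. Whole-cell extract supernatants were protein-normalized by BCA assay. AcTub and α-tubulin were quantified by ELISA against standard curves. Values are fold-change over DMSO, analysed by one-way ANOVA.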

Tubulin (Homo sapiens) [9] = biological target: T1, Tubulin (Homo sapiens); test: Stabilization of microtubules in human QBI293 cells assessed as fold change in acetylated tubulin levels at 10 uM after 4 hrs by ELISA relative to DMSO; format: cell-based; procedure, shortened: as §1
Tubulin (Homo sapiens) [10] = biological target: T1, Tubulin (Homo sapiens); test: Stabilization of microtubules in human QBI293 cells assessed as fold change in alpha tubulin levels at 1 uM after 4 hrs by ELISA relative to DMSO; format: cell-based; procedure, shortened: as §1
Tubulin (Homo sapiens) [11] = biological target: T1, Tubulin (Homo sapiens); test: Stabilization of microtubules in human QBI293 cells assessed as fold change in alpha tubulin levels at 10 uM after 4 hrs by ELISA relative to DMSO; format: cell-based; procedure, shortened: as §1
Tubulin (Homo sapiens) [12] = biological target: T1, Tubulin (Homo sapiens); test: Stabilization of microtubules in human QBI293 cells assessed as fold change in acetylated tubulin levels at 1 uM after 4 hrs by ELISA relative to cevipabulin; format: cell-based
Tubulin (Homo sapiens) [13] = biological target: T1, Tubulin (Homo sapiens); test: Stabilization of microtubules in human QBI293 cells assessed as fold change in acetylated tubulin levels at 10 uM after 4 hrs by ELISA relative to cevipabulin; format: cell-based

Compound | Kp at 1 h [1] | half-life [2] [h] | Activity (Primary cortical neuron [3]) | Activity (Primary cortical neuron [4]) | logD [5] | Activity (Tubulin (Homo sapiens) [6]) | Kp at 1 h [7] | fold change (FC) (Tubulin (Homo sapiens) [8]) | fold change (FC) (Tubulin (Homo sapiens) [9]) | fold change (FC) (Tubulin (Homo sapiens) [10]) | fold change (FC) (Tubulin (Homo sapiens) [11]) | fold change (FC) (Tubulin (Homo sapiens) [12]) | fold change (FC) (Tubulin (Homo sapiens) [13])
C[C@@H](Nc1c(-c2c(F)cc(C#N)cc2F)c(Cl)nc2ncnn12)C(C)(C)C | 0.7 | 1.8 | Active | Active | 2.35 | – | – | – | – | – | – | – | –
CC(C)[C@@H](C)Nc1c(-c2c(F)cc(F)cc2F)c(Cl)nc2ncnn12 | – | 1.1 | Active | – | 3.51 | Dose-dependent effect | 2.7 | – | – | – | – | – | –
Fc1cc(F)c(-c2c(Cl)nc3ncnn3c2N2CCCCCC2)c(F)c1 | – | – | – | – | 3.38 | Dose-dependent effect | 1.4 | 4.16 | 6.87 | 0.99 | 0.99 | 0.45 | 0.74
